Screening data (PubChem BioAssay)
KCC2 mod: modulators of human KCC2 chloride dependent transport. AID 1456. 190,000 compounds, 2.2% hits. Q9H2X9. KCC2 cells, thallium flux FluoZin-2 fluorescence. B-score of Tl+ flux slope (higher = more flux/activation; lower = inhibition) at 10 µM;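 active = thallium flux slope and its plate-corrected score both differing from the plate sample mean at a set confidence after two filtering rounds, in either direction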;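 note: slope of fluorescence scaled to starting intensity during 10 to 20 s after thallium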
ROMK mod: human ROMK K+ channel modulation, primary screen. P48048. AID 1918. B-score at 10 µM. 130,000 compounds, 2% hits. Tet-inducible ROMK, thallium flux fluorescence; actives lie on both sides;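 active = signal ratio slope over the read window, or its plate-corrected B-score, at least 3 SD from the plate mean, either direction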;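 note: B-score of the F/F0 ratio slope over 7 to 12 s after thallium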
Target sequence (P48048 whole entry, looked up): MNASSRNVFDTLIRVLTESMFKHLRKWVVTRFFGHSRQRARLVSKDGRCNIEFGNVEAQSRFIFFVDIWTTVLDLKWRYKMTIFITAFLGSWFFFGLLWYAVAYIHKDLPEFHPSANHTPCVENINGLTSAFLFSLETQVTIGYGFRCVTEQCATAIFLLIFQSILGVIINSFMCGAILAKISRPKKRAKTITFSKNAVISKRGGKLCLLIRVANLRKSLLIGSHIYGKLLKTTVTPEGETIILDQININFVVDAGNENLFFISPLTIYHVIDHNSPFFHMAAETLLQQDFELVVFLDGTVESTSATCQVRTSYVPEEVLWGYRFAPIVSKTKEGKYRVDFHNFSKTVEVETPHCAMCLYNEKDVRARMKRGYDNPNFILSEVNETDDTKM
Mdm2 ligase inh: blocks human Mdm2 ubiquitin ligase activity; cell-based MDM2 ubiquitination luciferase reporter, 2 h; 0 = plate control, 100 = twice control, blank-subtracted; 210,000 compounds, 0.11% hits; signal enhancement, % at 5 µM;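 active = signal enhancement of 30% or more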;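 note: luminescence tracks abundance of the self-degrading MDM2-luciferase fusion protein; higher signal means inhibition of MDM2 E3 ligase activity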
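Material: Stable MDM2–luciferase fusion reporter cells | Amount: 2000 cells seeded into each well | Dosing: One concentration, 5 µM, with 0.2% DMSO | Incubation: 4 h cell settling then 2 h compound exposure, 37 °C | Measured by: Luciferase luminescence | Read-out basis: % enhancement relative to plate controls after blank subtraction | Benchmarks: Control and blank well means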
PKD1 kinase inh: PKD1 (human) kinase inhibition | Q15139 | PKD1 kinase fluorescence polarization assay | inhibition, % (concentration not given with the values) | 200,000 compounds, 0.056% hits | AID 797; in the data active = inhibition above about 50%
DTT redox prof: compounds producing H2O2 with reducing agent – biochemical, NIH compound library profiling, artefact control for MLSCN library redox annotation, primary screen; DTT-dependent redox cycling H2O2, phenol red/HRP absorbance; 100% = 100 µM peroxide control, 0% = buffer; activation, % at 10 µM; 200,000 compounds, 0.03% hits; AID 878;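 active = activation of at least 50% relative to the plate's high and low controls in the primary single-dose screen; inactive = activation below 50%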;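 note: compound incubated with DTT at 0.8 mM final as the reducing agent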
p97 inhibitor: blocks human p97 ATPase activity | 220,000 compounds, 0.42% hits | recombinant p97 ATPase, Kinase-Glo ATP luminescence, 3 h | inhibition, % at 8 µM; in the data active = inhibition above about 15%;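 note: 0% = DMSO vehicle and 100% = wells lacking enzyme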
KCC2 secondary: confirmation of human KCC2 transport modulators | shares compounds with KCC2 mod | HEK293-KCC2, thallium flux, FluoZin2 fluorescence; stronger effect = higher value | normalised thallium flux (F/F0 slope) at 10 µM | 3,700 compounds, 15% hits | AID 1713;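 active = thallium flux slope above the same plate's solvent-only control mean plus 3 SD; inconclusive = the two replicate wells disagree; inactive = no significant difference from solvent-only control wells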
KCC2 bumet counter: thallium flux persisting under bumetanide in KCC2 cells, counter-screen secondary assay; shares compounds with KCC2 mod; HEK293-KCC2 + bumetanide/ouabain, thallium flux FluoZin2; stronger effect = higher value; normalized thallium flux at 10 µM; 3,700 compounds, 49% hits; AID 1714;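 active = thallium entry rate above the same plate's blocked-transporter control wells by more than 3 SD; inconclusive = the two repeat wells disagree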;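 note: raw slope of fluorescence over initial fluorescence between 10 and 20 s after thallium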
KCC2 sec2: confirmation of human KCC2 transport modulators. shares compounds with KCC2 mod. HEK293-KCC2, thallium flux FluoZin2 fluorescence; actives lie on both sides; F/F0 rise rate, 10–20 s post-thallium. normalized thallium flux at 10 µM. 3,700 compounds, 23% hits. AID 1715;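 active = thallium flux slope more than 3 SD above or below the plate's solvent-only control mean, mostly below; inconclusive = the two repeat wells disagreed; inactive = no significant shift from solvent-only controls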;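 note: raw slope with 0.1% DMSO as baseline and bumetanide as block control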
HEK counter1: acts in parental HEK cells, KCC2 counter-screen; AID 1716; 3,700 compounds, 46% hits; HEK293 parental cells, thallium flux FluoZin2, ouabain; baseline-ratio fluorescence slope, 10–20 s after thallium; thallium flux rate (normalised fluorescence) at 10 µM; shares compounds with KCC2 mod;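 active = thallium flux rate significantly above the same plate's solvent-only control wells, beyond their mean plus 3 SD; inconclusive = the two replicate wells gave conflicting results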
KCC2 ouabain: modulates human KCC2 on retest with ouabain. shares compounds with KCC2 mod. HEK293-KCC2, thallium flux FluoZin2 fluorescence; bidirectional: low = inhibitor, high = activator. raw Tl+ flux slope (below DMSO = inhibition, above = activation) at 10 µM. 3,700 compounds, 48% hits. AID 1717;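 active = thallium flux slope beyond 3 SD from same-plate DMSO control mean in most replicates, usually higher, sometimes lower; inconclusive = repeat tests gave conflicting results; inactive = no significant difference from controls in most replicates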;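 note: slope of initial-normalized fluorescence between seconds 10 and 20 after thallium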
HEK counter2: counter-screen for KCC2 modulators: effect in parental HEK293 cells | 3,700 compounds, 33% hits | shares compounds with KCC2 mod | thallium flux FluoZin-2 fluorescence slope | thallium flux slope at 10 µM;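 active = thallium flux slope above the same plate's solvent-control mean plus 3 SD in both duplicate wells; inconclusive = duplicate wells that disagreed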;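 note: run without ouabain in cells lacking the KCC2 cotransporter; slope of fluorescence scaled to its starting value between 10 and 20 s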
p97 confirm: confirmation of human p97 ATPase inhibitors | shares compounds with p97 inhibitor | recombinant p97 ATPase, Kinase-Glo ATP luminescence | inhibition, % at 8 µM | 760 compounds, 44% hits;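 active = percent inhibition of p97 ATPase above a set limit, the primary screen's mean plus 3 SD, cut at about 15% in these data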;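 note: 0% = DMSO wells and 100% = wells lacking p97 protein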
The depositor's hits bear a star; ? = inconclusive; . = not tested or not shown. In the library only some 3.4% were active in any assay of this set; here they are far more common.

SMILES	KCC2 mod	ROMK mod	Mdm2 ligase inh	PKD1 kinase inh	DTT redox prof	p97 inhibitor	KCC2 secondary	KCC2 bumet counter	KCC2 sec2	HEK counter1	KCC2 ouabain	HEK counter2	others
C=CCN(CC#CCOc1ccccc1OC)CC=C	-0.574	0.619	.	-3.5	0.1	-1.9	.	.	.	.	.	.
O=C(O)CC1OCC=C2CN3CCC45C6=CC(=O)C(=O)C([N+](=O)[O-])=C6NC4C1C2CC35 (configuration not stated)	0.533	.	-8.4	.	.	38.3*	.	.	.	.	.	.	p97 confirm=36.6*
O=c1[nH]c(=O)n(Cc2ccco2)c(O)c1C=NCc1cccs1	.	0.536	-10.1	-0.5	0.2	-5.7	.	.	.	.	.	.
COc1cccc(-n2c(-c3ccoc3)nc3ccccc3c2=O)c1	.	-1.62	-13.2	-5.7	0.0	-7.2	0.00656	0.00407	0.0314	0.00724	0.0181	0.00984
Cc1cc([N+](=O)[O-])c(Cl)cc1NC(=O)C(C)C	0.728	-0.328	-7.1	-6.9	0.1	2.2	.	.	.	.	.	.
CCOP(=O)(OCC)C(NC(=O)CC(C)C)C(Cl)(Cl)Cl (configuration not stated)	-0.00832	0.314	-9.7	12.8	0.4	3.8	.	.	.	.	.	.
Cc1nn(Cc2ccccc2Cl)c(Cl)c1C(=O)OCC(=O)NCc1ccco1	-1	-1.79	-9.5	-4.6	2.8	-4.6	.	.	.	.	.	.
CNc1cc(Cl)c2nonc2c1[N+](=O)[O-]	-4.64*	-2.19	-4.3	-5.4	0.5	-1.3	0.00732	0.00696*	?	0.00701	0.0172	0.0102
COc1ccccc1NC1(C#N)CCCCC1	1.13	0.839	-4.6	-1.0	-2.3	1.1	.	.	.	.	.	.
Cc1nc2cc(C(F)(F)F)ccc2n1C1CCN(Cc2nnnn2Cc2cccs2)CC1	-1.34	-0.445	-10.0	1.8	-1.2	-10.2	.	.	.	.	.	.
CCN(CC)CCCN=Cc1c(O)n(CCc2ccc(OC)c(OC)c2)c(=O)[nH]c1=O	-6.21*	.	-10.7	-2.7	-0.7	3.8	0.0101	0.00674	0.033	?	0.0244	?
Cc1nc2cc(C(F)(F)F)ccc2n1C1CCN(Cc2nnnn2Cc2ccc3c(c2)OCO3)CC1	-4.7*	-0.47	-28.5	7.7	-0.6	-9.2	0.0049	0.00517	?	0.00715	?	0.0112
NNC(=O)c1ccc(Cl)cc1	4.35*	-0.314	-8.7	-0.8	0.8	1.8	0.00863	0.0047	0.0309	0.00693	0.0204	0.0105
CCNCCNc1ccc([N+](=O)[O-])c2cccnc12	.	.	-4.5	.	.	7.0	.	.	.	.	.	.
C=CC(C)C(C(=O)c1ccccc1)N(C)C (configuration not stated)	.	0.881	-33.5	-5.7	0.3	-1.8	.	.	.	.	.	.
C[C@H]1CC[C@H]2NCCN[C@H]2C1	-0.14	-0.0906	-10.4	.	.	10.8	.	.	.	.	.	.
O=C(COc1ccc(Cl)cc1Cl)N1CCN(C/C=C/c2ccccc2)CC1	-6.81*	-1.36	0.6	5.1	0.1	-4.3	0.00766	0.00566	0.0342	0.00717	0.0202	0.0106
CC1(CCl)CN1S(=O)(=O)c1ccccc1 (configuration not stated)	0.737	.	-17.8	.	.	1.0	.	.	.	.	.	.
O=c1[nH]c(=S)n(Cc2ccco2)c(O)c1C=NCc1cccs1	-3.21*	-1.22	-8.1	-12.2	0.2	4.4	0.00953	0.00663	?	0.00805	0.0198*	0.0115
Cc1cc(S(=O)(=O)NC(C)C)ccc1OCC(=O)N1CCN(Cc2ccc3c(c2)OCO3)CC1	.	0.0486	-30.0	-11.0	-2.0	-1.4	.	.	.	.	.	.
CCCCn1c(O)c(/C=C/C=Nc2ccccc2)c(=O)[nH]c1=O	-4.7*	.	-15.3	-7.0	0.1	2.5	0.00255*	-0.00181*	0.0247*	0.0019*	0.00842*	0.007*
S=C1Nc2ccccc2Sc2ccccc21	47.5*	-0.518	0.3	2.1	-0.6	5.3	0.0191*	0.0748*	0.0305	0.0544*	0.0528*	0.0135*
O=C1C2CCCN2C(c2cccnc2)N1c1nccs1 (configuration not stated)	3.16*	.	-10.2	-16.6	-0.6	1.7	0.0158	?	0.0284	0.00745	0.016	0.00991
O=C1NC(=O)N(Cc2ccccc2)C(=O)/C1=C/N1CCCc2ccccc21	-0.215	.	-14.7	1.9	0.1	3.8	.	.	.	.	.	.
CCOC(=O)C1SC2(C(F)F)CC1(O)c1c(c(OC)c3occc3c1OC)O2 (configuration not stated)	-0.744	-1.9	-13.6	3.4	-0.7	-7.5	.	.	.	.	.	.
SMILES	KCC2 mod	ROMK mod	Mdm2 ligase inh	PKD1 kinase inh	DTT redox prof	p97 inhibitor	KCC2 secondary	KCC2 bumet counter	KCC2 sec2	HEK counter1	KCC2 ouabain	HEK counter2	others
CCN(CC)c1ccc(N=Cc2c(O)n(CCc3ccc(OC)c(OC)c3)c(=O)[nH]c2=O)cc1	-0.35	.	-12.2	-3.7	0.5	-1.0	.	.	.	.	.	.
COC(=O)c1ccc(COc2cc(C)cc3oc(=O)c4c(c23)CCCC4)o1	.	-0.22	-13.5	2.0	0.2	-1.0	0.00749	0.00444	0.0272	0.00491*	?	0.00845
COc1ccc(-n2c(=O)[nH]c3ccccc3c2=O)cc1	0.904	.	-9.3	5.7	1.4	3.3	0.00958	0.00632	0.0311	0.00841	0.0193	0.0105
COc1cc(C(=S)N2CCOCC2)cc(OC)c1OC(=O)Cc1ccccc1	-5.39*	-0.389	-12.4	16.8	-1.1	-2.0	?	0.00601*	0.0205*	0.00763	0.0133	0.00973
CNc1ccc2oc(C[C@H]3O[C@@]4(CC[C@H]3C)O[C@H]([C@H](C)C(=O)c3ccc[nH]3)[C@H](C)C[C@H]4C)nc2c1C(=O)O	7.45*	.	4.7	.	.	.	0.0066	0.00925*	0.0353	?	?	0.0106
Cc1cc(OCC(=O)O)c2c3c(c(=O)oc2c1)CCCC3	0.117	.	-10.1	10.6	-0.6	-3.0	.	.	.	.	.	.
